Calls of active or inactive are those of the source. The rule behind the calls is not given here.
How the values were obtained:
[1] = Vasolrelaxant activity in guinea pig lung; format: functional; details: Cavia porcellus
[2] = Vasolrelaxant activity in rat gastric fundus; format: functional, tissue-based; details: Stomach
Cavia porcellus [3] = species: Cavia porcellus; assay: Vasolrelaxant activity in guinea pig trachea; format: functional, tissue-based
Cavia porcellus [4] = species: Cavia porcellus; assay: Apparent binding affinity to VIP receptor in guinea pig acinar cells assessed as inhibition of VIP-induced cAMP accumulation measured as concentration required to occupy 50% of receptor; format: cell-based
Summary of the method: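 Dispersed acinar cells from guinea pig pancreas. Apparent affinity for the VIP-preferring receptor was calculated from the fragment's ability to inhibit the cAMP increase caused by 10^-9 M VIP. Values are means (±1 SD) from three separate experiments.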

Cavia porcellus [5] = species: Cavia porcellus; assay: Apparent binding affinity to secretin receptor in guinea pig acinar cells assessed as inhibition of secretin-induced cAMP accumulation measured as concentration required to occupy 50% of receptor; format: cell-based
Summary of the method: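 Dispersed acinar cells from guinea pig pancreas. Apparent affinity for the secretin-preferring receptor was calculated from the fragment's ability to inhibit the cAMP increase caused by 10^-9 M secretin. Values are means (±1 SD) from three separate experiments.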

Rattus norvegicus [6] = assay: Induction of pancreatic secretory flow in iv dosed rat measured per 10 mins per gram wet weight of pancreas relative to secretin; format: functional
Rattus norvegicus [7] = assay: Induction of pancreatic secretory flow in iv dosed rat measured per 10 mins per gram wet weight of pancreas; format: functional
Rattus norvegicus [8] = species: Rattus norvegicus; assay: Effect on exocrine pancreatic secretion in rat; format: functional, organism-based

For `CC[C@H](C)[C@H](NC(=O)[C@H](CO)NC(=O)[C@H](CC(N)=O)NC(=O)[C@H](CC(C)C)NC(=O)[C@H](Cc1ccc(O)cc1)NC(=O)[C@H](CCCCN)NC(=O)[C@H](CCCCN)NC(=O)[C@@H](NC(=O)[C@H](C)NC(=O)[C@H](CCSC)NC(=O)[C@H](CCC(N)=O)NC(=O)[C@H](CCCCN)NC(=O)[C@H](CCCN=C(N)N)NC(=O)[C@H](CC(C)C)NC(=O)[C@H](CCCN=C(N)N)NC(=O)[C@@H](NC(=O)[C@H](Cc1ccc(O)cc1)NC(=O)[C@H](CC(N)=O)NC(=O)[C@H](CC(=O)O)NC(=O)[C@@H](NC(=O)[C@H](Cc1ccccc1)NC(=O)[C@@H](NC(=O)[C@H](C)NC(=O)[C@H](CC(=O)O)NC(=O)[C@H](CO)NC(=O)[C@@H](N)Cc1c[nH]cn1)C(C)C)[C@@H](C)O)[C@@H](C)O)C(C)C)C(=O)N[C@@H](CC(C)C)C(=O)N[C@@H](CC(N)=O)C(N)=O`, the Activity [1] was “Active”, the Activity [2] was “Active” and the Activity (Cavia porcellus [3]) was “Active”.
For H-TFTSELSRLRDSARLQRLLQGLV-NH2, the Activity [1] was “Active”, the Activity (Cavia porcellus [4]) was 46 ×10⁻⁷ M and the Activity [2] was “Active”. The Activity (Cavia porcellus [3]) was “Active” and the Activity (Cavia porcellus [5]) was 2.3 ×10⁻⁷ M.
With H-TFTSELSRLRKSARLQRLLQGLV-NH2 the Activity [1] was “Active”, the Activity (Cavia porcellus [4]) was 10 ×10⁻⁷ M and the Emax (Rattus norvegicus [6]) was 20%. For the same molecule, the Activity [2] was “Active”, the Activity (Rattus norvegicus [7]) was 12.9 µL and the Activity (Cavia porcellus [3]) was “Active”. The Activity (Cavia porcellus [5]) was 12 ×10⁻⁷ M and the Activity (Rattus norvegicus [8]) was “inactive”.
In the case of H-TFTSELSRLRNSARLQRLLQGLV-NH2, the Activity (Cavia porcellus [4]) is reported as 8 ×10⁻⁷ M, the Activity (Rattus norvegicus [7]) is reported as “Active” and the Activity (Cavia porcellus [5]) is reported as 1.9 ×10⁻⁷ M. For the same molecule, the Activity (Rattus norvegicus [8]) was “inactive”.
With SECRETIN the Activity (Rattus norvegicus [7]) was “Active”.

Reference: ChEMBL document CHEMBL3272145, “Synthesis and some pharmacological properties of the 23-peptide 15-lysine-secretin-(5--27). Special role of the residue in position 15 in biological activity of the vasoactive intestinal polypeptide” (1978)
